ChEMBL document CHEMBL2163269, “Double-headed sulfur-linked amino acids as first inhibitors for betaine-homocysteine S-methyltransferase 2” (J Med Chem, 2012)
Calls of active or inactive are those of the source. No cut-off for these calls is given here.

Assays:
[1] = target: T1, S-methylmethionine--homocysteine S-methyltransferase BHMT2 (Homo sapiens) (UniProt Q9H2M3); experiment: Inhibition of recombinant human BHMT2 expressed in Escherichia coli […] at 20 uM
T1 sequence (whole entry): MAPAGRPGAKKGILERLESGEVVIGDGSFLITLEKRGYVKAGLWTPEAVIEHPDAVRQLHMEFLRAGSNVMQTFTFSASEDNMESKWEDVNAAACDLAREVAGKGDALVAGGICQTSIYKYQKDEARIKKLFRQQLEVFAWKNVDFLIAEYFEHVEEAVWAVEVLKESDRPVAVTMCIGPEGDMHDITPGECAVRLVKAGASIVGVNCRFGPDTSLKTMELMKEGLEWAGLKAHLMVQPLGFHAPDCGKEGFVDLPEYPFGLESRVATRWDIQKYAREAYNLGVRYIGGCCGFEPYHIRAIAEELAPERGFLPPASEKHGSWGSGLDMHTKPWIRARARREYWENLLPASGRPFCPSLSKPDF
Outline: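 BHMT-2 copurified with BHMT, 0.2–1 μM total protein. Reaction: 0.25 mM SMM (0.3 μCi), 2.5 mM D,L-Hcy, 0.2 mM ZnCl2, 0.1% β-mercaptoethanol, 50 mM Tris/HCl pH 7.5, 60 min at 37 °C. Methanol stop, product isolated on Dowex 1×4. Percent inhibition at 20 μM, tetraplicates, means ± SEM.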

[2] = target: T2, Betaine--homocysteine S-methyltransferase 1 (Homo sapiens) (UniProt Q93088); experiment: Inhibition of recombinant human BHMT expressed in Escherichia coli […] at 20 uM
T2 sequence (whole entry): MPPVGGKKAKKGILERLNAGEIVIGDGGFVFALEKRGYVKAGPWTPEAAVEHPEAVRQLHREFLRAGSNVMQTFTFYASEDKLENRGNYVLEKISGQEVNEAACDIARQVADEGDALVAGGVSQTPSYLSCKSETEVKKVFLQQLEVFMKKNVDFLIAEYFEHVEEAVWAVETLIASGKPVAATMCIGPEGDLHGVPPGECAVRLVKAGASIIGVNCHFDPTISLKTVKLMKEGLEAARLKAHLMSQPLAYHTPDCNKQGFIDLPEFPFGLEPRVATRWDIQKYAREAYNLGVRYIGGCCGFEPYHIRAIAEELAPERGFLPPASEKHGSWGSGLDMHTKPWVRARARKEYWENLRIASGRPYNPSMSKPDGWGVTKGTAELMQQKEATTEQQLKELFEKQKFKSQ
Outline: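 Human BHMT at 0.2 or 0.4 μM in 0.5 mL. 30 min at 37 °C, blanks without enzyme subtracted. Percent inhibition at 20 μM inhibitor in tetraplicates, means ± SEM.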

[3] = target: T3, S-methylmethionine--homocysteine S-methyltransferase BHMT2 (Homo sapiens, UniProt Q9H2M3); experiment: Competitive inhibition of recombinant human BHMT2 expressed in Escherichia coli […] by Dixon plot method in presence of D,L-homocysteine; details: read-out: Ki(app)
T3 sequence (Q9H2M3 whole entry): T1 sequence (whole entry)
Outline: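 BHMT-2 copurified with BHMT on chitin affinity. 0.2 mL reaction: 0.25 mM SMM (0.3 μCi), 0.2 mM ZnCl2, 0.1% β-mercaptoethanol, 50 mM Tris/HCl pH 7.5. D,L-Hcy varied 75–250 μM, inhibitor 0–300 nM. 60 min at 37 °C, methanol stop, Dowex 1×4 column. Triplicates, four separate measurements. Kiapp read from line intersection.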

[4] = target: T4, Betaine--homocysteine S-methyltransferase 1 (Homo sapiens, UniProt Q93088); experiment: Inhibition of recombinant human BHMT expressed in Escherichia coli […]
T4 sequence (Q93088 whole entry): T2 sequence (whole entry)
Outline: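 Human BHMT at 0.2 or 0.4 μM in 0.5 mL. Mix: 2 mM 14C-betaine (0.15 μCi), 1 mM fresh D,L-Hcy, 50 mM Tris/HCl pH 7.5, 0.07% β-mercaptoethanol. 30 min at 37 °C, ice-water stop, no-enzyme blank subtracted. At least nine inhibitor concentrations, duplicates. IC50 by nonlinear regression, ±SEM from three independent runs.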

[5] = target: T3, S-methylmethionine--homocysteine S-methyltransferase BHMT2; experiment: Inhibition of recombinant human BHMT2 expressed in Escherichia coli […]
Outline: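 BHMT-2 stabilized by copurification with BHMT, 0.2–1 μM total protein. 0.2 mL: 0.25 mM radiolabeled SMM (0.3 μCi), 2.5 mM D,L-Hcy, 0.2 mM ZnCl2, 0.1% β-mercaptoethanol, 50 mM Tris/HCl pH 7.5. 60 min at 37 °C, Dowex separation. At least nine inhibitor concentrations in duplicate. IC50 by nonlinear regression, ±SEM of three independent runs.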

| Compound | inhibition [1] | inhibition [2] | Ki [3] [µM] | IC50 [4] [µM] | IC50 [5] [µM] |
| --- | --- | --- | --- | --- | --- |
| NC(CCSCCCCC(=O)O)C(=O)O (stereo not given) | inactive | Active | – | – | – |
| N[C@@H](CCSCCSCC[C@H](N)C(=O)O)C(=O)O | 60% | – | – | – | – |
| N[C@@H](CCSCSCC[C@H](N)C(=O)O)C(=O)O | inactive | – | – | – | – |
| CC(CCSCC[C@H](N)C(=O)O)CCC(N)C(=O)O (mixture of isomers) | > 90% | 28% | 0.077 | 76.6 | 3.6 |
| CC(C)(CCSCC[C@H](N)C(=O)O)CCC(N)C(=O)O (mixture of isomers) | – | Active | – | – | – |
